The target in data set [1] is T1, Phosphotyrosine-protein phosphatase PTPB (Mycobacterium tuberculosis) (UniProt P96830).
T1 sequence (whole entry): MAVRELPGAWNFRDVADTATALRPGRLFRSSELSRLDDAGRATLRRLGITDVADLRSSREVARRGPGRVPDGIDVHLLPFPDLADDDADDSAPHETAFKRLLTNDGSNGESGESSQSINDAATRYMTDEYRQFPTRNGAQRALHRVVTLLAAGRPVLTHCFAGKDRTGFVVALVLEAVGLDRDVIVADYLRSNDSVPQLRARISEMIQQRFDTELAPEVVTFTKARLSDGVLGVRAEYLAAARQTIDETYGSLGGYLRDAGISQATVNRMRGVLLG
In words: Inhibition of Mycobacterium tuberculosis PTP-B using p-nitrophenyl phosphate as substrate at 25 uM measured for 10 mins by spectrofluorimetry. In short, it runs like this: (§1)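 Single-point screen at 25 μM final compound, added from 1.0 × 10−3 M DMSO stock, with recombinant Mtb PtpA or PtpB (0.4 μg/μL final) in 20 mM imidazole pH 7.0 with 40 mM pNPP. Reaction started by adding enzyme. p-Nitrophenol release read at 410 nm every min for 10 min at 37 °C. Residual activity was taken from the absorbance difference between 6 and 2 min; two experiments, each in triplicate.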

Data set [2] addresses T2, Low molecular weight protein-tyrosine phosphatase A (Mycobacterium tuberculosis) (UniProt P9WIA1).
T2 sequence (whole entry): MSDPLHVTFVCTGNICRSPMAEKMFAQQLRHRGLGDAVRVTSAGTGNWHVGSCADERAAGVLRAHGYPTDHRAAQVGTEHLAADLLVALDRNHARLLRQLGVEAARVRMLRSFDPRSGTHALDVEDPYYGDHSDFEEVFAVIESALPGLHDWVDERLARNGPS
The experiment in a line: Inhibition of Mycobacterium tuberculosis PTP-A using p-nitrophenyl phosphate as substrate at 25 uM measured for 10 mins by spectrofluorimetry. In a few lines: as §1

Data set [3] is described as follows: Solubility of the compound. The format is physicochemical.
For data set [4], the target named is T3, Low molecular weight protein-tyrosine phosphatase A (Mycobacterium tuberculosis, UniProt P9WIA1).
T3 sequence (P9WIA1 whole entry): T2 sequence (whole entry)
The experiment in a line: Inhibition of Mycobacterium tuberculosis PTP-A using p-nitrophenyl phosphate as substrate measured for 10 mins by spectrofluorimetry. In short, it runs like this: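 A410 read each minute over 10 min at 37 °C. Residual activity compared with wells without inhibitor; IC50 by linear regression of % inhibition against concentration. Triplicate, two independent experiments.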

Molecules are shown by their SMILES.

This note sets out measurements from ChEMBL document CHEMBL1944567, “Synthesis, biological evaluation, and molecular modeling of chalcone derivatives as potent inhibitors of Mycobacterium tuberculosis protein tyrosine phosphatases (PtpA and PtpB)” (J Med Chem, 2012).

Usually inhibition stands for the relative decrease from the control value, in per cent. By IC50 is commonly meant the midpoint of a concentration-inhibition curve. A lower IC50 goes with greater potency.

For the compound `Cc1ccc(/C=C/C(=O)c2ccc3c(c2)OCO3)o1`, the inhibition amounted to 8% in data set [1] and 40% in data set [2]. For the same compound, the solubility result in data set [3] is “soluble”. The midpoint of inhibition in data set [4], the IC50, lay at 169 µM.
Regarding `COc1ccc(/C=C/C(=O)c2ccc3c(c2)OCO3)c(OC)c1OC`, the values for the inhibition in data set [1] and in data set [2] were 9% and 26%, respectively. In addition, the solubility entry in data set [3] is on record as “soluble”. This compound also yielded an IC50 in data set [4] of 83 µM.
Taken in the same sequence, the figures for `COc1cc(/C=C/C(=O)c2ccc(Br)cc2)ccc1OCc1ccccc1` were 0%, 63%, “soluble” and 302 µM.
For `O=C(/C=C/c1ccc(Br)cc1)c1ccc2c(c1)OCO2`, the values for the inhibition in data set [1] and in data set [2] were 9% and 37%, respectively. The solubility entry in data set [3] was “soluble”. The compound further gave an IC50 in data set [4] of 66 µM.
As to `O=C(/C=C/c1ccc(Cl)cc1)c1ccc2c(c1)OCO2`, the inhibition in data set [1] was determined as 0%; in data set [2], 38%. Moreover, the solubility result in data set [3] is on record as “soluble”. Further, the IC50 in data set [4] stood at 117 µM.
With `O=C(/C=C/c1ccc2ccccc2c1)c1ccc(-n2ccnc2)cc1`, the results for the inhibition in data set [1] and in data set [2] were 0% and 40%, respectively. Further, in data set [3], the solubility entry is “soluble”. The compound further yielded an IC50 in data set [4] of 100 µM.
As to `COc1ccc2nc(Cl)c(/C=C/C(=O)c3ccc4c(c3)OCO4)cc2c1`, the inhibition in data set [1] was 0%; in data set [2] it was 29%. The solubility result in data set [3] is on record as “soluble”. The compound also showed an IC50 in data set [4] of 93 µM.
As for `COc1ccc(C(=O)/C=C/c2ccc3c(c2)OCO3)c(OC)c1`, the values for the inhibition in data set [1] and in data set [2] were 0% and 42%, respectively. The solubility result in data set [3] is “soluble”. The compound further gave an IC50 in data set [4] of 101 µM.
Consider `O=C(/C=C/c1cccc(C(F)(F)F)c1)c1ccc2c(c1)OCO2`, for which the results for the inhibition in data set [1] and in data set [2] were 0% and 41%, respectively. Also, in data set [3], the solubility entry was “soluble”. In data set [4], this compound came in with a half-inhibitory concentration (IC50) of 155 µM.
As to `O=C(/C=C/c1ccc(-c2cc(C(F)(F)F)ccc2Cl)o1)c1ccc2c(c1)OCO2`, the inhibition in data set [1] turned out to be 16%; in data set [2], 36%. For the same compound, the solubility result in data set [3] is “soluble”. The compound also registered a concentration for half-maximal inhibition (IC50) in data set [4] of 174 µM.
Turning to `O=C(/C=C/c1ccc([N+](=O)[O-])cc1)c1ccc2c(c1)OCO2`, the inhibition in data set [1] was 10%; in data set [2], 35%. In data set [3], the solubility entry is reported as “soluble”. This compound also showed an IC50 in data set [4] of 74 µM.
Take `O=C(/C=C/c1ccc(Cl)c(Cl)c1)c1ccc2c(c1)OCO2`: the values for the inhibition in data set [1] and in data set [2] were 0% and 35%, respectively. The solubility entry in data set [3] is recorded as “soluble”. This compound yielded a concentration for half-maximal inhibition (IC50) in data set [4] of 151 µM.
Turning to `COc1ccc(/C=C/C(=O)c2ccc3ccccc3c2)cc1`, the inhibition was 0% in data set [1] and 35% in data set [2]. The solubility entry in data set [3] is reported as “soluble”. This compound returned an IC50 in data set [4] of 93 µM.
As to `O=C(/C=C/c1ccc(Cl)cc1Cl)c1ccc2c(c1)OCO2`, the values for the inhibition in data set [1] and in data set [2] were 0% and 27%, respectively. Moreover, the solubility entry in data set [3] was “soluble”. In data set [4], this compound returned an IC50 of 407 µM.
Taken in the same sequence, the figures for `O=C(/C=C/c1cccc2ccccc12)c1ccc2ccccc2c1` were 0%, 43%, “soluble” and 93 µM.
As to `COc1cccc(OC)c1/C=C/C(=O)c1ccc2ccccc2c1`, the inhibition in data set [1] was determined as 24%; in data set [2] it was 40%. The solubility entry in data set [3] is reported as “soluble”. This compound also had a half-maximal inhibitory concentration (IC50) in data set [4] of 214 µM.
For the compound `O=C(/C=C/c1cccc([N+](=O)[O-])c1)c1ccc2c(c1)OCO2`, the results for the inhibition in data set [1] and in data set [2] were 22% and 23%, respectively. Further, the solubility result in data set [3] is reported as “soluble”.
Take `COc1cc(/C=C/C(=O)c2ccc(-n3ccnc3)cc2)ccc1OCc1ccccc1`: the inhibition is 0% in data set [1] and 38% in data set [2]. For the same compound, the solubility result in data set [3] is “soluble”. In addition, the half-inhibitory concentration (IC50) in data set [4] came to 102 µM.
In the case of `COc1cc(OC)c(C(=O)/C=C/c2ccc3c(c2)OCO3)c(OC)c1`, the inhibition worked out at 15% in data set [1] and 0% in data set [2]. Also, the solubility result in data set [3] is recorded as “soluble”.
With `O=C(/C=C/c1ccc(Cl)c(C(F)(F)F)c1)c1ccc2ccccc2c1`, the results for the inhibition in data set [1] and in data set [2] were 0% and 13%, respectively. Besides, the solubility entry in data set [3] is “soluble”.
Turning to `O=C(/C=C/c1ccccc1F)c1ccc2c(c1)OCO2`, the inhibition in data set [1] was found to be 0%; in data set [2], 9%. For the same compound, in data set [3], the solubility entry is “soluble”.
Taken in the same sequence, the figures for `O=C(/C=C/c1ccccc1)c1ccc2c(c1)OCO2` were 0%, 0% and “soluble”.
As to `COc1cccc(/C=C/C(=O)c2ccc3c(c2)OCO3)c1`, the inhibition in data set [1] worked out at 0%; in data set [2], 10%. The solubility entry in data set [3] is given as “soluble”.
Consider `N#Cc1ccc(/C=C/C(=O)c2ccc3c(c2)OCO3)cc1`, for which the figures for the inhibition in data set [1] and in data set [2] were 0% and 4%, respectively. Also, the solubility result in data set [3] is on record as “soluble”.
For the compound `O=C(/C=C/c1c(Cl)cccc1Cl)c1ccc2c(c1)OCO2`, the inhibition in data set [1] worked out at 0%; in data set [2], 13%. In data set [3], the solubility entry is given as “soluble”.
For `O=C(/C=C/c1cccc2ccccc12)c1ccc2c(c1)OCO2`, the figures for the inhibition in data set [1] and in data set [2] were 0% and 8%, respectively. Besides, the solubility result in data set [3] is reported as “soluble”.
Taken in the same sequence, the figures for `COc1cc(OC)c(C(=O)/C=C/c2ccc3ccccc3c2)cc1OC` were 14%, 22% and “soluble”.
Regarding `O=C(/C=C/c1ccc2ccccc2c1)c1ccc2c(c1)OCO2`, the inhibition in data set [1] is 15%; in data set [2] it was 12%. Also, the solubility entry in data set [3] is given as “soluble”.
For the compound `O=C(/C=C/c1cc(Cl)cc(Cl)c1)c1ccc2c(c1)OCO2`, the inhibition in data set [1] turned out to be 0%; in data set [2], 14%. Further, the solubility result in data set [3] is recorded as “soluble”.
For `COc1cc(/C=C/C(=O)c2ccc3c(c2)OCO3)cc(OC)c1OC`, the inhibition turned out to be 0% in data set [1] and 5% in data set [2]. Further, in data set [3], the solubility result is given as “soluble”.
Turning to `CCCCOc1ccc(/C=C/C(=O)c2ccc3c(c2)OCO3)cc1`, the results for the inhibition in data set [1] and in data set [2] were 0% and 11%, respectively. Further, in data set [3], the solubility result is “soluble”.
Consider `COc1ccc(OC)c(/C=C/C(=O)c2ccc3c(c2)OCO3)c1`, for which the figures for the inhibition in data set [1] and in data set [2] were 0% and 10%, respectively. Moreover, the solubility result in data set [3] is recorded as “soluble”.
With `COc1cc(OC)c(OC)cc1/C=C/C(=O)c1ccc2c(c1)OCO2`, the inhibition in data set [1] and in data set [2] was 19% in each case. In addition, in data set [3], the solubility result is “soluble”.
Consider `COc1ccc(/C=C/C(=O)c2ccc3ccccc3c2)c(OC)c1OC`, for which the inhibition in data set [1] and in data set [2] was 0% each time. The solubility result in data set [3] is on record as “soluble”.
`COc1cc(/C=C/C(=O)c2ccc3c(c2)OCO3)ccc1OCc1ccccc1`: the inhibition in data set [1] came to 0%; in data set [2], 12%. Further, in data set [3], the solubility entry is on record as “soluble”.
